“And” between values parts separate entries of the source, which are not always exact repeats. Equal values may be shown once.
System: HEK-293T
Experiment: Multiplex assay against HEK293T
Format: toxicity, cell-based
Conditions: human
Outline: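 On a CQ1 microscope at 37°C and 5% CO2, live cells were imaged after compound addition. They had been stained at seeding with Hoechst33342, BioTracker Green Microtubule Cytoskeleton Dye, MitoTracker Red and Annexin V Alexa Fluor 680. CellPathfinder machine-learning gating assigned cells to Hoechst high-intensity objects or normal cells, normal cells to healthy, pyknosed or fragmented nuclei, and pyknosed cells to mitotic or apoptotic. Tubulin, mitochondrial-mass and membrane-permeability phenotypes are per cents of healthy-nucleus cells.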

[1] = 12 h, 1 µM, compound concentration 1 uM
[2] = 12 h, 10 µM, compound concentration 10 uM
[3] = 24 h, 1 µM, compound concentration 1 uM
[4] = 24 h, 10 µM, compound concentration 10 uM
[5] = 48 h, 1 µM, compound concentration 1 uM
[6] = 48 h, 10 µM, compound concentration 10 uM

With O=C(O)CCC/C=C\CC1C(O)CC(O)C1/C=C/C(O)COc1cccc(Cl)c1 (stereo not given) [CLOPROSTENOL] the “Population Apoptotic (%)” value [1] was 31% and 40%, the “Population Fragmented Nuclei (%)” value [1] was 7% and 6% and the “Population Healthy Nuclei (%)” value [1] was 81% and 80%. The “Population Hoechst High Intensity Objects (%)” value [1] was 9% and 7%, the “Population Membrane Permeable-Phenotype (%)” value [1] was 0% and the “Population Mitochondria Different-Phenotype (%)” value [1] was 44% and 56%. The “Population Mitotic Cells (%)” value [1] was 68% and 59%, the “Population Normal (%)” value [1] was 90% and 92% and the “Population Pyknosed Nuclei (%)” value [1] was 10% and 13%. For the same compound, the “Population Tubulin-Different-Phenotype (%)” value [1] was 35% and 23%, the “Total Cell Count” value [1] was 458 and 341 and the “Population Apoptotic (%)” value [2] was 45% and 51%. The “Population Fragmented Nuclei (%)” value [2] was 7% and 8%, the “Population Healthy Nuclei (%)” value [2] was 77% and the “Population Hoechst High Intensity Objects (%)” value [2] was 6% and 13%. For the same compound, the “Population Membrane Permeable-Phenotype (%)” value [2] was 0%, the “Population Mitochondria Different-Phenotype (%)” value [2] was 63% and 68% and the “Population Mitotic Cells (%)” value [2] was 54% and 48%. For the same compound, the “Population Normal (%)” value [2] was 93% and 86%, the “Population Pyknosed Nuclei (%)” value [2] was 14% and the “Population Tubulin-Different-Phenotype (%)” value [2] was 41% and 37%. For the same compound, the “Total Cell Count” value [2] was 395 and 357, the “Population Apoptotic (%)” value [3] was 22% and 34% and the “Population Fragmented Nuclei (%)” value [3] was 11% and 7%. The “Population Healthy Nuclei (%)” value [3] was 76% and 83%, the “Population Hoechst High Intensity Objects (%)” value [3] was 7% and 5% and the “Population Membrane Permeable-Phenotype (%)” value [3] was 1% and 0%. For the same compound, the “Population Mitochondria Different-Phenotype (%)” value [3] was 25% and 37%, the “Population Mitotic Cells (%)” value [3] was 77% and 65% and the “Population Normal (%)” value [3] was 92% and 94%. For the same compound, the “Population Pyknosed Nuclei (%)” value [3] was 11% and 9%, the “Population Tubulin-Different-Phenotype (%)” value [3] was 28% and 16% and the “Total Cell Count” value [3] was 612 and 477. The “Population Apoptotic (%)” value [4] was 46%, the “Population Fragmented Nuclei (%)” value [4] was 10% and 12% and the “Population Healthy Nuclei (%)” value [4] was 78%. The “Population Hoechst High Intensity Objects (%)” value [4] was 7% and 11%, the “Population Membrane Permeable-Phenotype (%)” value [4] was 0% and the “Population Mitochondria Different-Phenotype (%)” value [4] was 46% and 55%. The “Population Mitotic Cells (%)” value [4] was 54% and 53%, the “Population Normal (%)” value [4] was 92% and 88% and the “Population Pyknosed Nuclei (%)” value [4] was 10% and 9%. The “Population Tubulin-Different-Phenotype (%)” value [4] was 35% and 31%, the “Total Cell Count” value [4] was 490 and 483 and the “Population Apoptotic (%)” value [5] was 20% and 28%. The “Population Fragmented Nuclei (%)” value [5] was 15% and 13%, the “Population Healthy Nuclei (%)” value [5] was 77% and 81% and the “Population Hoechst High Intensity Objects (%)” value [5] was 4% and 5%. The “Population Membrane Permeable-Phenotype (%)” value [5] was 1%, the “Population Mitochondria Different-Phenotype (%)” value [5] was 15% and 20% and the “Population Mitotic Cells (%)” value [5] was 79% and 71%. The “Population Normal (%)” value [5] was 95% and 94%, the “Population Pyknosed Nuclei (%)” value [5] was 6% and 5% and the “Population Tubulin-Different-Phenotype (%)” value [5] was 15% and 11%. For the same compound, the “Total Cell Count” value [5] was 956 and 703, the “Population Apoptotic (%)” value [6] was 33% and 25% and the “Population Fragmented Nuclei (%)” value [6] was 16% and 18%. For the same compound, the “Population Healthy Nuclei (%)” value [6] was 76% and 75%, the “Population Hoechst High Intensity Objects (%)” value [6] was 7% and 6% and the “Population Membrane Permeable-Phenotype (%)” value [6] was 0% and 1%. The “Population Mitochondria Different-Phenotype (%)” value [6] was 32% and 25%, the “Population Mitotic Cells (%)” value [6] was 66% and 74% and the “Population Normal (%)” value [6] was 92% and 93%. The “Population Pyknosed Nuclei (%)” value [6] was 6% and 5%, the “Population Tubulin-Different-Phenotype (%)” value [6] was 18% and the “Total Cell Count” value [6] was 659 and 731.
In the case of Cc1cc(C(C#N)c2ccc(Cl)cc2)c(Cl)cc1NC(=O)c1cc(I)cc(I)c1O (stereo not given) [CLOSANTEL], the “Population Apoptotic (%)” value [1] is reported as 6.57% and 5.41%, the “Population Fragmented Nuclei (%)” value [1] is reported as 3.34% and 0.56% and the “Population Hoechst High Intensity Objects (%)” value [1] is reported as 0%. For the same compound, the “Population Membrane Permeable-Phenotype (%)” value [1] was 1.66% and 0%, the “Population Mitotic Cells (%)” value [1] was 93.43% and 94.59% and the “Population Normal (%)” value [1] was 100%. For the same compound, the “Population Pyknosed Nuclei (%)” value [1] was 41.64% and 82.22%, the “Total Cell Count” value [1] was 329 and 180 and the “Population Apoptotic (%)” value [2] was 9.49% and 11.94%. The “Population Fragmented Nuclei (%)” value [2] was 1.44% and 2.52%, the “Population Hoechst High Intensity Objects (%)” value [2] was 0.29% and 0% and the “Population Membrane Permeable-Phenotype (%)” value [2] was 0%. The “Population Mitotic Cells (%)” value [2] was 90.51% and 88.06%, the “Population Normal (%)” value [2] was 99.71% and 100% and the “Population Pyknosed Nuclei (%)” value [2] was 39.37% and 84.28%. For the same compound, the “Total Cell Count” value [2] was 349 and 159, the “Population Apoptotic (%)” value [3] was 9.09% and 12.78% and the “Population Fragmented Nuclei (%)” value [3] was 2.28% and 0.53%. For the same compound, the “Population Healthy Nuclei (%)” value [3] was 72.62% and 29.1%, the “Population Hoechst High Intensity Objects (%)” value [3] was 0.19% and 0% and the “Population Membrane Permeable-Phenotype (%)” value [3] was 1.05% and 0%. For the same compound, the “Population Mitochondria Different-Phenotype (%)” value [3] was 12.3% and 16.36%, the “Population Mitotic Cells (%)” value [3] was 90.91% and 87.22% and the “Population Normal (%)” value [3] was 99.81% and 100%. For the same compound, the “Population Pyknosed Nuclei (%)” value [3] was 25.1% and 70.37%, the “Population Tubulin-Different-Phenotype (%)” value [3] was 11.78% and 10.91% and the “Total Cell Count” value [3] was 527 and 189. For the same compound, the “Population Apoptotic (%)” value [4] was 21.1% and 18.35%, the “Population Fragmented Nuclei (%)” value [4] was 2.28% and 2.25% and the “Population Healthy Nuclei (%)” value [4] was 75.1% and 36.52%. The “Population Hoechst High Intensity Objects (%)” value [4] was 0.21% and 2.73%, the “Population Membrane Permeable-Phenotype (%)” value [4] was 0.83% and 1.54% and the “Population Mitochondria Different-Phenotype (%)” value [4] was 12.15% and 7.69%. For the same compound, the “Population Mitotic Cells (%)” value [4] was 78.9% and 81.65%, the “Population Normal (%)” value [4] was 99.79% and 97.27% and the “Population Pyknosed Nuclei (%)” value [4] was 22.61% and 61.24%. The “Population Tubulin-Different-Phenotype (%)” value [4] was 3.04% and 9.23%, the “Total Cell Count” value [4] was 483 and 183 and the “Population Apoptotic (%)” value [5] was 9.63% and 18.42%. The “Population Fragmented Nuclei (%)” value [5] was 3.24% and 1.21%, the “Population Healthy Nuclei (%)” value [5] was 87.05% and 68.15% and the “Population Hoechst High Intensity Objects (%)” value [5] was 0% and 0.8%. For the same compound, the “Population Membrane Permeable-Phenotype (%)” value [5] was 4.96% and 1.78%, the “Population Mitochondria Different-Phenotype (%)” value [5] was 11.57% and 23.67% and the “Population Mitotic Cells (%)” value [5] was 90.37% and 81.58%. For the same compound, the “Population Normal (%)” value [5] was 100% and 99.2%, the “Population Fragmented Nuclei (%)” value [6] was 2.8% and 1.44% and the “Population Healthy Nuclei (%)” value [6] was 87.9% and 66.19%. The “Population Hoechst High Intensity Objects (%)” value [6] was 0.07% and 0%, the “Population Membrane Permeable-Phenotype (%)” value [6] was 1.34% and 0.54% and the “Population Mitochondria Different-Phenotype (%)” value [6] was 8.23% and 21.74%. For the same compound, the “Population Mitotic Cells (%)” value [6] was 96.03% and 80% and the “Population Normal (%)” value [6] was 99.93% and 100%.
CC1(COc2ccc3c(c2)ncn3-c2ccc3cccc(N4CCC(N)CC4)c3n2)COC1 [CRENOLANIB] was tested, and the “Population Apoptotic (%)” value [1] was 58% and 34%, the “Population Fragmented Nuclei (%)” value [1] was 14% and 10% and the “Population Healthy Nuclei (%)” value [1] was 79% and 80%. The “Population Hoechst High Intensity Objects (%)” value [1] was 3% and 6%, the “Population Membrane Permeable-Phenotype (%)” value [1] was 2% and 1% and the “Population Mitochondria Different-Phenotype (%)” value [1] was 23% and 51%. The “Population Mitotic Cells (%)” value [1] was 41% and 65%, the “Population Normal (%)” value [1] was 96% and 93% and the “Population Pyknosed Nuclei (%)” value [1] was 6% and 8%. The “Population Tubulin-Different-Phenotype (%)” value [1] was 46% and 51%, the “Total Cell Count” value [1] was 412 and 332 and the “Population Apoptotic (%)” value [2] was 69% and 55%. For the same compound, the “Population Fragmented Nuclei (%)” value [2] was 67% and 64%, the “Population Healthy Nuclei (%)” value [2] was 13% and 17% and the “Population Hoechst High Intensity Objects (%)” value [2] was 67% and 69%. The “Population Membrane Permeable-Phenotype (%)” value [2] was 0%, the “Population Mitochondria Different-Phenotype (%)” value [2] was 84% and 90% and the “Population Mitotic Cells (%)” value [2] was 30% and 45%. For the same compound, the “Population Normal (%)” value [2] was 32% and 30%, the “Population Pyknosed Nuclei (%)” value [2] was 18% and 17% and the “Population Tubulin-Different-Phenotype (%)” value [2] was 68% and 50%. For the same compound, the “Total Cell Count” value [2] was 423 and 376, the “Population Apoptotic (%)” value [3] was 29% and 45% and the “Population Fragmented Nuclei (%)” value [3] was 20% and 15%. For the same compound, the “Population Healthy Nuclei (%)” value [3] was 66% and 73%, the “Population Hoechst High Intensity Objects (%)” value [3] was 2% and 6% and the “Population Membrane Permeable-Phenotype (%)” value [3] was 2% and 1%. For the same compound, the “Population Mitochondria Different-Phenotype (%)” value [3] was 22% and 33%, the “Population Mitotic Cells (%)” value [3] was 70% and 54% and the “Population Normal (%)” value [3] was 97% and 93%. The “Population Pyknosed Nuclei (%)” value [3] was 12% and 11%, the “Population Tubulin-Different-Phenotype (%)” value [3] was 23% and 35% and the “Total Cell Count” value [3] was 547 and 415. For the same compound, the “Population Apoptotic (%)” value [4] was 72%, the “Population Fragmented Nuclei (%)” value [4] was 60% and 69% and the “Population Healthy Nuclei (%)” value [4] was 16% and 15%. For the same compound, the “Population Hoechst High Intensity Objects (%)” value [4] was 56% and 63%, the “Population Membrane Permeable-Phenotype (%)” value [4] was 0% and the “Population Mitochondria Different-Phenotype (%)” value [4] was 89% and 94%. The “Population Mitotic Cells (%)” value [4] was 27%, the “Population Normal (%)” value [4] was 43% and 36% and the “Population Pyknosed Nuclei (%)” value [4] was 23% and 14%. The “Population Tubulin-Different-Phenotype (%)” value [4] was 92% and 73%, the “Total Cell Count” value [4] was 394 and 334 and the “Population Apoptotic (%)” value [5] was 29% and 47%. For the same compound, the “Population Fragmented Nuclei (%)” value [5] was 19% and 23%, the “Population Healthy Nuclei (%)” value [5] was 72% and 70% and the “Population Hoechst High Intensity Objects (%)” value [5] was 1%. For the same compound, the “Population Membrane Permeable-Phenotype (%)” value [5] was 1%, the “Population Mitochondria Different-Phenotype (%)” value [5] was 17% and 21% and the “Population Mitotic Cells (%)” value [5] was 70% and 52%. The “Population Normal (%)” value [5] was 98%, the “Population Pyknosed Nuclei (%)” value [5] was 7% and 6% and the “Population Tubulin-Different-Phenotype (%)” value [5] was 10% and 14%. The “Total Cell Count” value [5] was 844 and 639, the “Population Apoptotic (%)” value [6] was 86% and 84% and the “Population Fragmented Nuclei (%)” value [6] was 51% and 47%. The “Population Healthy Nuclei (%)” value [6] was 17% and 22%, the “Population Hoechst High Intensity Objects (%)” value [6] was 41% and 49% and the “Population Membrane Permeable-Phenotype (%)” value [6] was 0%. For the same compound, the “Population Mitochondria Different-Phenotype (%)” value [6] was 97% and 96%, the “Population Mitotic Cells (%)” value [6] was 13% and 15% and the “Population Normal (%)” value [6] was 59% and 50%. For the same compound, the “Population Pyknosed Nuclei (%)” value [6] was 30%, the “Population Tubulin-Different-Phenotype (%)” value [6] was 95% and 96% and the “Total Cell Count” value [6] was 400 and 298.

— ChEMBL document CHEMBL5724801, “EUbOPEN Chemogenomics Library - Multiplex” (2024)
